The results in this text go back to ChEMBL document CHEMBL1157038, “Synthesis and in vitro microbiological evaluation of an array of biolabile 2-morpholino-N-(4,6-diarylpyrimidin-2-yl)acetamides” (2010).

Format in all cases: functional
One experiment deals with Staphylococcus aureus. Briefly: Antibacterial activity against Staphylococcus aureus after 24 hrs by twofold serial dilution method. The procedure, abridged:
(§1)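 Compounds dissolved in DMSO as 1 mg/mL stock. Seeded nutrient broth prepared from 24 h nutrient agar cultures, adjusted by plate count. Final inoculum 10⁵ cfu/mL at pH 7.4. First dilution was 0.4 mL stock in 1.6 mL seeded broth, then serial twofold through six dilutions. Seeded-broth-only tubes served as controls. Incubated at 37 °C; MIC read visually at 24 h.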

Another experiment relates to Mucor. Briefly: Antifungal activity against Mucor after 1 to 7 days by twofold serial dilution method. The procedure, abridged:
(§2)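 Test compounds were made as 1 mg/mL DMSO stocks. Spores from 1–7 day Sabouraud agar slants were suspended in Sabouraud dextrose broth at pH 5.6. Final inoculum 1.1–1.5×10² cfu/mL. First dilution was 0.4 mL stock plus 1.6 mL seeded broth, followed by six twofold serial dilutions. Controls held seeded broth only. Incubated at 28 °C; MIC read visually after 72–96 h.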

A further experiment concerns Nannizzia gypsea. The experiment in a line: Antifungal activity against Microsporum gypseum after 1 to 7 days by twofold serial dilution method. A digest of the protocol:
as §2

For a further experiment, the system named is Pseudomonas. The experiment in a line: Antibacterial activity against Pseudomonas after 24 hrs by twofold serial dilution method. The procedure, abridged:
as §1

In a further experiment the test system is Aspergillus flavus. Briefly: Antifungal activity against Aspergillus flavus after 1 to 7 days by twofold serial dilution method. The procedure, abridged:
as §2

For a further experiment, the system named is Vibrio cholerae. Briefly: Antibacterial activity against Vibrio cholerae after 24 hrs by twofold serial dilution method.
A further experiment has as its system Rhizopus. The experiment in a line: Antifungal activity against Rhizopus after 1 to 7 days by twofold serial dilution method. A digest of the protocol:
as §2

Another experiment deals with Escherichia coli. Briefly: Antibacterial activity against Escherichia coli after 24 hrs by twofold serial dilution method. A digest of the protocol: as §1
In another experiment the test system is Klebsiella pneumoniae. Briefly: Antibacterial activity against Klebsiella pneumoniae after 24 hrs by twofold serial dilution method. The procedure, abridged: as §1

Converted amounts (≈) assume the structure as drawn.

What is called MIC is the lowest concentration found to suppress growth. Read a low MIC as inhibition by little substance. On to `O=C(CN1CCOCC1)Nc1nc(-c2ccccc2)cc(-c2ccccc2)n1`, for which the MIC was 200 µg/mL (≈ 534 µM) with Staphylococcus aureus; 100 µg/mL (≈ 267 µM) with Mucor; 200 µg/mL (≈ 534 µM) against Nannizzia gypsea; 100 µg/mL (≈ 267 µM) against Pseudomonas; 200 µg/mL (≈ 534 µM) against Aspergillus flavus; 200 µg/mL (≈ 534 µM) against Vibrio cholerae. Besides, the minimum inhibitory concentration (MIC) with Rhizopus turned out to be 100 µg/mL (≈ 267 µM); against Escherichia coli, 200 µg/mL (≈ 534 µM); against Klebsiella pneumoniae it was 50 µg/mL (≈ 134 µM).
Take `Cc1ccc(-c2cc(-c3ccc(F)cc3)nc(NC(=O)CN3CCOCC3)n2)cc1`: the MIC in the experiment on Staphylococcus aureus came to 12.5 µg/mL (≈ 30.8 µM); in the experiment on Mucor, 100 µg/mL (≈ 246 µM); against Nannizzia gypsea, 12.5 µg/mL (≈ 30.8 µM); in the experiment with Pseudomonas, 100 µg/mL (≈ 246 µM); in the experiment with Aspergillus flavus, 200 µg/mL (≈ 492 µM); in the experiment on Vibrio cholerae, 12.5 µg/mL (≈ 30.8 µM). In addition, the MIC against Rhizopus, against Escherichia coli and in the experiment on Klebsiella pneumoniae was 50 µg/mL (≈ 123 µM) throughout.
Consider `COc1ccc(-c2cc(-c3ccc(F)cc3)nc(NC(=O)CN3CCOCC3)n2)cc1`, for which the MIC against Staphylococcus aureus amounted to 200 µg/mL (≈ 473 µM); against Mucor, 6.25 µg/mL (≈ 14.8 µM); with Nannizzia gypsea, 100 µg/mL (≈ 237 µM); against Pseudomonas it was 6.25 µg/mL (≈ 14.8 µM); against Aspergillus flavus, 6.25 µg/mL (≈ 14.8 µM); in the experiment with Vibrio cholerae it was 100 µg/mL (≈ 237 µM). For the same compound, the MIC with Rhizopus turned out to be 200 µg/mL (≈ 473 µM); in the experiment with Escherichia coli, 50 µg/mL (≈ 118 µM); against Klebsiella pneumoniae it was 100 µg/mL (≈ 237 µM).
With `O=C(CN1CCOCC1)Nc1nc(-c2ccccc2)cc(-c2ccc(F)cc2)n1`, the MIC worked out at 200 µg/mL (≈ 510 µM) in the experiment with Staphylococcus aureus; 50 µg/mL (≈ 127 µM) against Mucor; 200 µg/mL (≈ 510 µM) with Nannizzia gypsea; 100 µg/mL (≈ 255 µM) against Pseudomonas; 6.25 µg/mL (≈ 15.9 µM) against Aspergillus flavus; 50 µg/mL (≈ 127 µM) in the experiment on Vibrio cholerae. For the same compound, the MIC in the experiment on Rhizopus amounted to 100 µg/mL (≈ 255 µM); against Escherichia coli, 50 µg/mL (≈ 127 µM); against Klebsiella pneumoniae it was 6.25 µg/mL (≈ 15.9 µM).
On to `COc1ccc(-c2cc(-c3ccc(C)cc3)nc(NC(=O)CN3CCOCC3)n2)cc1`, for which the MIC in the experiment on Staphylococcus aureus stood at 100 µg/mL (≈ 239 µM); in the experiment on Mucor, 50 µg/mL (≈ 119 µM); against Nannizzia gypsea, 50 µg/mL (≈ 119 µM); against Pseudomonas, 50 µg/mL (≈ 119 µM); against Aspergillus flavus it was 100 µg/mL (≈ 239 µM); against Vibrio cholerae it was 12.5 µg/mL (≈ 29.9 µM). Moreover, the values for the minimal inhibitory concentration (MIC) in the experiment on Rhizopus, against Escherichia coli and with Klebsiella pneumoniae were 12.5 µg/mL (≈ 29.9 µM), 200 µg/mL (≈ 478 µM) and 50 µg/mL (≈ 119 µM), respectively.
For `O=C(CN1CCOCC1)Nc1nc(-c2ccc(F)cc2)cc(-c2ccc(F)cc2)n1`, the MIC with Staphylococcus aureus is 100 µg/mL (≈ 244 µM); in the experiment with Mucor, 6.25 µg/mL (≈ 15.2 µM); against Nannizzia gypsea it was 100 µg/mL (≈ 244 µM); with Pseudomonas, 6.25 µg/mL (≈ 15.2 µM); in the experiment on Aspergillus flavus, 12.5 µg/mL (≈ 30.5 µM); with Vibrio cholerae it was 50 µg/mL (≈ 122 µM). The minimum inhibitory concentration (MIC) came to 6.25 µg/mL (≈ 15.2 µM) with Rhizopus, 6.25 µg/mL (≈ 15.2 µM) in the experiment with Escherichia coli and 50 µg/mL (≈ 122 µM) against Klebsiella pneumoniae.
As for `Cc1ccc(-c2cc(-c3ccccc3)nc(NC(=O)CN3CCOCC3)n2)cc1`, the MIC against Staphylococcus aureus is 50 µg/mL (≈ 129 µM); with Mucor it was 50 µg/mL (≈ 129 µM); in the experiment on Nannizzia gypsea it was 50 µg/mL (≈ 129 µM); against Pseudomonas it was 50 µg/mL (≈ 129 µM); with Aspergillus flavus, 100 µg/mL (≈ 257 µM); in the experiment on Vibrio cholerae it was 100 µg/mL (≈ 257 µM). The MIC in the experiment with Rhizopus worked out at 50 µg/mL (≈ 129 µM); against Escherichia coli, 50 µg/mL (≈ 129 µM); against Klebsiella pneumoniae it was 100 µg/mL (≈ 257 µM).
As to `COc1ccc(-c2cc(-c3ccccc3)nc(NC(=O)CN3CCOCC3)n2)cc1`, the MIC amounted to 50 µg/mL (≈ 124 µM) against Staphylococcus aureus; 200 µg/mL (≈ 494 µM) against Mucor; 100 µg/mL (≈ 247 µM) in the experiment on Nannizzia gypsea; 50 µg/mL (≈ 124 µM) in the experiment on Pseudomonas; 100 µg/mL (≈ 247 µM) with Aspergillus flavus; 100 µg/mL (≈ 247 µM) in the experiment with Vibrio cholerae. The MIC against Rhizopus amounted to 100 µg/mL (≈ 247 µM); with Escherichia coli, 200 µg/mL (≈ 494 µM); in the experiment on Klebsiella pneumoniae, 100 µg/mL (≈ 247 µM).
With `O=C(O)c1cn(C2CC2)c2cc(N3CCNCC3)c(F)cc2c1=O` [CIPROFLOXACIN], the MIC in the experiment with Pseudomonas came to 25 µg/mL (≈ 75.4 µM); against Vibrio cholerae, 50 µg/mL (≈ 151 µM); against Escherichia coli it was 25 µg/mL (≈ 75.4 µM).
Turning to `OC(Cn1cncn1)(Cn1cncn1)c1ccc(F)cc1F` [FLUCONAZOLE], the MIC in the experiment with Mucor turned out to be 25 µg/mL (≈ 81.6 µM); against Nannizzia gypsea, 25 µg/mL (≈ 81.6 µM); with Aspergillus flavus, 50 µg/mL (≈ 163 µM); against Rhizopus, 25 µg/mL (≈ 81.6 µM).
